Experiments:
Format in all cases: functional
[1] = system: MONO-MAC-6; experiment: Upregulation of CXCL2 mRNA expression level in LPS-stimulated human MONO-MAC-6 cells at 5 uM preincubated for 30 mins followed by LPS stimulation measured after 4 hrs by oligonucleotide array hybridization assay (reference value: 13.17)
[2] = system: MONO-MAC-6; experiment: Upregulation of CCL4 mRNA expression level in LPS-stimulated human MONO-MAC-6 cells at 5 uM preincubated for 30 mins followed by LPS stimulation measured after 1 hr by oligonucleotide array hybridization assay (reference value: 1.14)
[3] = system: MONO-MAC-6; experiment: Downregulation of PTX3 mRNA expression level in human MONO-MAC-6 cells at 5 uM incubated for 30 mins measured after 1 hr by oligonucleotide array hybridization assay relative to control
In short: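 Total RNA was isolated, transcribed and labeled with DY-647 dye, then co-hybridized with DY-548-labeled cDNA from untreated cells on an inflammation oligonucleotide chip (780 gene probes). Differential expression >1.5 was taken as significant.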

## COc1ccc(CCN(C)CCCn2c3ccccc3c3ccccc32)cc1
[1]
  fold change (FC): 5.82
[2]
  fold change (FC): 1.24
[3]
  fold change (FC): 1.48
